Source: ChEMBL document CHEMBL4823328, “Structure-Guided Design of d-Galactal Derivatives with High Affinity and Selectivity for the Galectin-8 N-Terminal Domain” (ACS Med Chem Lett, 2021)
Calls of active or inactive are those of the source. No cut-off for these calls is given here.

Assays:
Homo sapiens [1] = species on record: Homo sapiens; test: Selectivity for human galectin-8N over human galectin-3
Homo sapiens [2] = species on record: Homo sapiens; test: Selectivity for human galectin-8N over human galectin-4 C terminal domain
Homo sapiens [3] = species on record: Homo sapiens; test: Selectivity for human galectin-8N over human galectin-4 N terminal domain
Homo sapiens [4] = species on record: Homo sapiens; test: Selectivity for human galectin-8N over human galectin-1
Galectin-9 [5] = biological target: T1, Galectin-9 (Homo sapiens, UniProt O00182); test: Binding affinity to human galectin-9 N terminal domain assessed as dissociation constant measured up to 1500 uM by competitive fluorescence polarization assay; settings: dose microM <=1500
T1 sequence (O00182 whole entry, the tested form may be a part): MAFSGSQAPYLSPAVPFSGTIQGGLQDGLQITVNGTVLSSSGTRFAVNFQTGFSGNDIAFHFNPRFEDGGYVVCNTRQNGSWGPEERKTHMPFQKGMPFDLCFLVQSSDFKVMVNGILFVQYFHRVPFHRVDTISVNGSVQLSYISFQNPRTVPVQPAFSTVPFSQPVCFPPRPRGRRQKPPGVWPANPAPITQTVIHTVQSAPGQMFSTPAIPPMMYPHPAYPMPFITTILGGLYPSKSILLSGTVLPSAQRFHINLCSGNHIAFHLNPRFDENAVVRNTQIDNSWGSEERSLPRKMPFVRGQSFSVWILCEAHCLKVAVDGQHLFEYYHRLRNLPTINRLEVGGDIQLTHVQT

Homo sapiens [6] = species on record: Homo sapiens; test: Selectivity for human galectin-8N over human galectin-9 C terminal domain
Homo sapiens [7] = species on record: Homo sapiens; test: Selectivity for human galectin-8N over human galectin-9 N terminal domain
Galectin-2 = biological target: T2, Galectin-2 (Homo sapiens, UniProt P05162); test: Binding affinity to human galectin-2 assessed as dissociation constant by competitive fluorescence polarization assay
T2 sequence (P05162 whole entry): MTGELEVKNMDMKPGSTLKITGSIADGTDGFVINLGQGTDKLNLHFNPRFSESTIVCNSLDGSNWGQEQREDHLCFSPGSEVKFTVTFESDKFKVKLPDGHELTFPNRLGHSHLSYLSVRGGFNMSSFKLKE

Homo sapiens [8] = species on record: Homo sapiens; test: Selectivity for human galectin-8N over human galectin-8 C terminal domain
Galectin-7 [9] = biological target: T3, Galectin-7 (Homo sapiens, UniProt P47929); test: Binding affinity to human galectin-7 assessed as dissociation constant by competitive fluorescence polarization assay
T3 sequence (P47929 whole entry, the tested form may be a part): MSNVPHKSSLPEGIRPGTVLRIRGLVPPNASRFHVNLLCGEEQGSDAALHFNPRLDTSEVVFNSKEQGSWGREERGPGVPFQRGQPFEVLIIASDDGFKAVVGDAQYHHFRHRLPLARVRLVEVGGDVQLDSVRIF

Galectin-9 [10] = biological target: T1, Galectin-9; test: Binding affinity to human galectin-9 C terminal domain assessed as dissociation constant measured up to 1500 uM by competitive fluorescence polarization assay; settings: dose microM <=1500
[11] = biological target: Galectin-1 (Homo sapiens) (UniProt P09382); test: Binding affinity to human galectin-1 assessed as dissociation constant measured up to 1500 uM by competitive fluorescence polarization assay; settings: dose microM <=1500
Chain of Galectin-1 (Homo sapiens) (P09382 whole entry, the tested form may be a part): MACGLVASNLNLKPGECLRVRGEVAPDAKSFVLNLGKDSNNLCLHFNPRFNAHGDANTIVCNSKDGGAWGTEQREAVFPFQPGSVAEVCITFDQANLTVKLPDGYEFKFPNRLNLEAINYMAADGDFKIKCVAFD

Galectin-8 = biological target: T4, Galectin-8 (Homo sapiens, UniProt O00214); test: Binding affinity to human galectin-8 C terminal domain assessed as dissociation constant by competitive fluorescence polarization assay
T4 sequence (O00214 whole entry): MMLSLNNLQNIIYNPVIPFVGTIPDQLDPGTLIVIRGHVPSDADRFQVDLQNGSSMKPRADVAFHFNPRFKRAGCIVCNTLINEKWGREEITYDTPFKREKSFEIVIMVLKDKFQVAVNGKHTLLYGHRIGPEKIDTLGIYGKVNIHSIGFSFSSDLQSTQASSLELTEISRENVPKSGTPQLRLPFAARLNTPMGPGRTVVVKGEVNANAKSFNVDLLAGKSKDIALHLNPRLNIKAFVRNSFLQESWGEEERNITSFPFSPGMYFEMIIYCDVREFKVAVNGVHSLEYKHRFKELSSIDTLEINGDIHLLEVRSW

Galectin-4 [12] = biological target: T5, Galectin-4 (Homo sapiens, UniProt P56470); test: Binding affinity to human galectin-4 C terminal domain assessed as dissociation constant by competitive fluorescence polarization assay
T5 sequence (P56470 whole entry): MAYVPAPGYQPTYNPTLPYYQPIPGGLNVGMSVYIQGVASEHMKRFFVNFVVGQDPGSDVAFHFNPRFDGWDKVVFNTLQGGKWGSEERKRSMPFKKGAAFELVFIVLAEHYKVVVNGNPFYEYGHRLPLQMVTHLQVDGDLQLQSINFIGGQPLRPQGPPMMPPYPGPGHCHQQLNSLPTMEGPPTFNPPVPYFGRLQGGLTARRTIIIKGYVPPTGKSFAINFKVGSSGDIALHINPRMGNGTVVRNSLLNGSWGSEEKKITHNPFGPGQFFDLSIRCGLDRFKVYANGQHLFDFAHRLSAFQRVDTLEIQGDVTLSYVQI

[13] = Cytotoxicity against human PBMC cells assessed as cell viability upto 100 uM measured after 24 hrs by MTS assay; type: cell-based
Summary of the method: (§1)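 MTS viability assay on human PBMCs and on the K562 and MDA-MB-231 cancer lines. The cancer lines were exposed to 1–100 μM compound, and PBMCs to concentrations up to 100 μM. Read-out was the MTS tetrazolium reduction signal.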

[14] = biological target: T6, Galectin-8 (Homo sapiens) (UniProt O00214); test: Antagonist activity at galactin-8 in human MDA-MB-231 cells assessed as reduction in IL-6 secretion at 100 uM measured after 24 hrs by flow cytometry relative to control; type: cell-based; design: scale not given: the % may be the effect or the level left
T6 sequence (whole entry): T4 sequence (O00214 whole entry)
Summary of the method: (§2)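 MDA-MB-231 cells, which express galectin-8 endogenously, were incubated with the compounds at 10 or 100 μM. Secreted IL-6 and IL-8 were quantified in pg/mL and compared with untreated cells. Values are means ± SEM from three independent experiments, with significance tested against untreated controls. Cell viability at the same concentrations was checked separately by MTS assay.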

[15] = biological target: T6, Galectin-8 (Homo sapiens); test: Antagonist activity at galactin-8 in human MDA-MB-231 cells assessed as reduction in IL-8 secretion at 100 uM measured after 24 hrs by flow cytometry relative to control; type: cell-based; design: scale not given: the % may be the effect or the level left; summary of the method: as §2
Homo sapiens [16] = species on record: Homo sapiens; test: Selectivity for human galectin-8N over human galectin-2
MDA-MB-231 = test: Cytotoxicity against human MDA-MB-231 cells assessed as cell viability at 1 to 100 uM measured after 24 hrs by MTS assay; type: functional, cell-based; settings: dose 1-100 µM; summary of the method: as §1
Galectin-7 [17] = biological target: T3, Galectin-7; test: Binding affinity to human galectin-7 assessed as dissociation constant measured up to 1500 uM by competitive fluorescence polarization assay; settings: dose microM <=1500
K562 = test: Cytotoxicity against human K562 cells assessed as cell viability at 1 to 100 uM measured after 24 hrs by MTS assay; type: functional, cell-based; settings: dose 1-100 µM; summary of the method: as §1
Galectin-9 [18] = biological target: T1, Galectin-9; test: Binding affinity to human galectin-9 C terminal domain assessed as dissociation constant by competitive fluorescence polarization assay
Galectin-9 [19] = biological target: T1, Galectin-9; test: Binding affinity to human galectin-9 N terminal domain assessed as dissociation constant by competitive fluorescence polarization assay
Galectin-4 [20] = biological target: T5, Galectin-4; test: Binding affinity to human galectin-4 N terminal domain assessed as dissociation constant by competitive fluorescence polarization assay
[21] = biological target: T6, Galectin-8 (Homo sapiens); test: Antagonist activity at galactin-8 in human MDA-MB-231 cells assessed as reduction in IL-6 secretion at 10 uM measured after 24 hrs by flow cytometry relative to control; type: cell-based; design: scale not given: the % may be the effect or the level left; summary of the method: as §2
[22] = biological target: T6, Galectin-8 (Homo sapiens); test: Binding affinity to human galectin-8 C terminal domain assessed as dissociation constant measured up to 1500 uM by competitive fluorescence polarization assay; settings: dose microM <=1500
[23] = biological target: T7, Galectin-2 (Homo sapiens) (UniProt P05162); test: Binding affinity to human galectin-2 assessed as dissociation constant measured up to 1500 uM by competitive fluorescence polarization assay; settings: dose microM <=1500
T7 sequence (whole entry): T2 sequence (P05162 whole entry)

[24] = biological target: T8, Galectin-4 (Homo sapiens) (UniProt P56470); test: Binding affinity to human galectin-4 N terminal domain assessed as dissociation constant measured up to 1500 uM by competitive fluorescence polarization assay; settings: dose microM <=1500
T8 sequence (whole entry): T5 sequence (P56470 whole entry)

| SMILES | Selectivity ratio (Homo sapiens [1]) | Selectivity ratio (Homo sapiens [2]) | Selectivity ratio (Homo sapiens [3]) | Selectivity ratio (Homo sapiens [4]) | Activity (Galectin-9 [5]) | Selectivity ratio (Homo sapiens [6]) | Selectivity ratio (Homo sapiens [7]) | Kd (Galectin-2) | Selectivity ratio (Homo sapiens [8]) | Kd (Galectin-7 [9]) | Activity (Galectin-9 [10]) | Selectivity ratio (Homo sapiens [16]) | other results |
| --- | --- | --- | --- | --- | --- | --- | --- | --- | --- | --- | --- | --- | --- |
| OC[C@H]1OC=C[C@@H](O)[C@H]1O | > 2 | > 2 | 1.8 | 1.2 | inactive | > 2 | > 2 | Not Active | > 2 | Not Active |  |  |  |
| Cn1c(CO[C@@H]2C=CO[C@H](CO)[C@@H]2O)nc2cc(C(=O)O)ccc21 | 0.95 | > 2 | > 2 | 1.4 | inactive | > 2 | > 2 | Not Active | > 2 | Not Active | inactive |  |  |
| COC(=O)c1ccc2nc(CO[C@@H]3C=CO[C@H](CO)[C@@H]3O)[nH]c2c1 | > 2 | > 2 | > 2 | > 2 | inactive | > 2 | > 2 | Not Active | > 2 | Not Active | inactive |  | Activity [11]: inactive |
| OC[C@H]1Oc2cc(Cc3ccc(F)cc3)cc3c2[C@@H](OC3)[C@H]1O | > 2 | > 2 | > 2 | > 2 |  | > 2 | > 2 | Not Active |  | Not Active |  |  | Kd (Galectin-8): Not Active; Kd (Galectin-4 [12]; read-out: Kd): > 3 mM |
| Cn1c(CO[C@@H]2C=CO[C@H](CO)[C@@H]2O)nc2ccc(C(=O)O)cc21 |  | > 2 | > 2 |  |  | > 2 | > 2 |  | > 2 |  | inactive | > 2 | Activity [13]: Non-Toxic; Activity [14]: 65%; Activity [15]: 55%; Activity (MDA-MB-231): inactive; Activity (Galectin-7 [17]): inactive; Activity (K562): inactive |
| CCOC(=O)c1ccc2c(c1)nc(CO[C@@H]1C=CO[C@H](CO)[C@@H]1O)n2C | 0.99 |  |  | 1.2 |  |  |  | Not Active | > 2 | Not Active |  |  | Kd (Galectin-9 [18]): Not Active; Kd (Galectin-9 [19]): Not Active; Kd (Galectin-4 [20]): Not Active; Kd (Galectin-4 [12]): Not Active |
| COC(=O)c1ccc2nc(CO[C@@H]3C=CO[C@H](CO)[C@@H]3O)n(C)c2c1 | > 2 | > 2 | > 2 | > 2 | inactive |  | > 2 | Not Active | > 2 | Not Active |  |  | Kd (Galectin-9 [18]): Not Active |
| CO[C@@H]1O[C@H](CO)[C@H](O)[C@H](O)[C@H]1O |  |  |  |  |  |  |  |  |  | Not Active |  |  |  |
| Cn1c(CO[C@@H]2[C@@H](O)[C@@H](Sc3ccc(Cl)c(Cl)c3)O[C@H](CO)[C@@H]2O)nc2ccc(C(=O)O)cc21 |  |  |  |  |  |  |  |  |  |  |  |  | Activity [13]: Non-Toxic; Activity [21]: 15%; Activity [14]: 65%; Activity [15]: 55%; Activity (MDA-MB-231): inactive; Activity (K562): inactive |
| COC(=O)c1ccc2ccc(CO[C@@H]3C=CO[C@H](CO)[C@@H]3O)nc2c1 | > 2 | > 2 | > 2 | > 2 |  | > 2 | > 2 |  | > 2 | Not Active | inactive | > 2 | Activity [11]: inactive; Activity [22]: inactive; Activity [23]: inactive |
| O=C(O)c1ccc2nc(CO[C@@H]3C=CO[C@H](CO)[C@@H]3O)[nH]c2c1 | > 2 | > 2 | > 2 | > 2 | inactive | > 2 | > 2 |  | > 2 |  |  | > 2 | Activity [13]: Non-Toxic; Activity [11]: inactive; Kd (Galectin-8): Not Active; Activity (MDA-MB-231): inactive; Activity (Galectin-7 [17]): inactive; Activity (K562): inactive |
| O=C(O)c1ccc2ccc(CO[C@@H]3C=CO[C@H](CO)[C@@H]3O)nc2c1 | > 2 | > 2 | > 2 | > 2 |  | > 2 | > 2 |  | > 2 |  | inactive | > 2 | Activity [24]: inactive; Activity (Galectin-7 [17]): inactive |
